According to ChEMBL document CHEMBL3865790, “2-(Phenylsulfonyl)quinoline N-hydroxyacrylamides as potent anticancer agents inhibiting histone deacetylase” (Eur J Med Chem, 2016):
Activity calls are given as the source filed them. No cut-off for these calls is given here.

Tests used:
[1] = Antiproliferative activity against human HL60 cells after 48 hrs by SRB assay; format: functional, HL-60
Outline: (§1)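 Cells grown in RPMI 1640 with 10% FBS and antibiotics, then seeded in medium with 5% FBS. A T0 plate was fixed with 10% TCA at 24 h. Remaining cells were exposed to compound or DMSO for 48 h, TCA-fixed, and stained with 0.4% SRB in 1% acetic acid. Dye was solubilized in 10 mM Trizma base and read at 515 nm.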

[2] = Antiproliferative activity against human HCT116 cells after 48 hrs by SRB assay; format: functional, HCT-116; outline: as §1
[3] = Antiproliferative activity against human PC3 cells after 48 hrs by SRB assay; format: functional, PC-3; outline: as §1
[4] = Antiproliferative activity against human A549 cells after 48 hrs by SRB assay; format: functional; outline: as §1
[5] = biological target: T1, Protein deacetylase HDAC6 (Homo sapiens, UniProt Q9UBN7); assay: Inhibition of full length recombinant human HDAC6 expressed in baculovirus expression system assessed as release of 7-amino-4-methylcoumarin by fluorogenic assay
T1 sequence (Q9UBN7 whole entry): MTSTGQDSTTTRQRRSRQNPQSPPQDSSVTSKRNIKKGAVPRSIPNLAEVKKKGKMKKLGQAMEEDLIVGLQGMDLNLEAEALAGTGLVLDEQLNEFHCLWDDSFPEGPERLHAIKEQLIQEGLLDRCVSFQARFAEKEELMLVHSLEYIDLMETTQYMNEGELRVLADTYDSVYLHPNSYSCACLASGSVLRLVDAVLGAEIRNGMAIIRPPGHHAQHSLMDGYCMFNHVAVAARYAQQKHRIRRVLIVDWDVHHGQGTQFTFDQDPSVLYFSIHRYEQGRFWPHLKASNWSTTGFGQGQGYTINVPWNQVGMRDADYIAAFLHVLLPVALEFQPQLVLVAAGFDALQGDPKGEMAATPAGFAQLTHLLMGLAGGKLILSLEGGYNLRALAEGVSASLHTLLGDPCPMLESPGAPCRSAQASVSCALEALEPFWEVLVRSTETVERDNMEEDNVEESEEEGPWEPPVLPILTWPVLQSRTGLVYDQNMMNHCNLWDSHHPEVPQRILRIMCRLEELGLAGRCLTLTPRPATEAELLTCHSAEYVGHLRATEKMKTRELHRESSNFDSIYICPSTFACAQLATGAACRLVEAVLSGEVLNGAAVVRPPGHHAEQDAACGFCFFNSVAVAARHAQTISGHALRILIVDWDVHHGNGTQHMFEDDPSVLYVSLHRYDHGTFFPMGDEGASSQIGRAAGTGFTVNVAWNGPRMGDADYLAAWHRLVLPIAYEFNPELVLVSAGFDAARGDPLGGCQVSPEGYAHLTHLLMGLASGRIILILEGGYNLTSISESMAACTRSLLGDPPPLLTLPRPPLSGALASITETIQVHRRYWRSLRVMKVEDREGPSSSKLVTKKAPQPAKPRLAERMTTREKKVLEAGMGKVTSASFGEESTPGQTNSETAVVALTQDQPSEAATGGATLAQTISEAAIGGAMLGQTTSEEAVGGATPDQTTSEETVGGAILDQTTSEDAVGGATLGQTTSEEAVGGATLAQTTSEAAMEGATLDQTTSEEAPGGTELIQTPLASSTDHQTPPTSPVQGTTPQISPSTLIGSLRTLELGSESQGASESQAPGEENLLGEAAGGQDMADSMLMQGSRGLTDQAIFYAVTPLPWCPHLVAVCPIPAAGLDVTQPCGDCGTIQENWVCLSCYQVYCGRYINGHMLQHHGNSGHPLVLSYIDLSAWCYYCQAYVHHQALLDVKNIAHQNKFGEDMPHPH

[6] = test system: HCT-116; conditions: Homo sapiens, at 0.3 µM
[7] = test system: PC-3; conditions: Homo sapiens, at 0.3 µM
[8] = biological target: Histone deacetylase 1 (Homo sapiens, UniProt Q13547); assay: Inhibition of C-terminal His/FLAG-tagged full length recombinant human HDAC1 expressed in baculovirus expression system assessed as release of 7-amino-4-methylcoumarin by fluorogenic assay
[9] = biological target: Histone deacetylase 2 (Homo sapiens, UniProt Q92769); assay: Inhibition of full length recombinant human HDAC2 expressed in baculovirus expression system assessed as release of 7-amino-4-methylcoumarin by fluorogenic assay
[10] = biological target: T2, Histone deacetylase 8 (Homo sapiens, UniProt Q9BY41); assay: Inhibition of His-tagged full length recombinant human HDAC8 expressed in baculovirus expression system assessed as release of 7-amino-4-methylcoumarin by fluorogenic assay
T2 sequence (Q9BY41 whole entry): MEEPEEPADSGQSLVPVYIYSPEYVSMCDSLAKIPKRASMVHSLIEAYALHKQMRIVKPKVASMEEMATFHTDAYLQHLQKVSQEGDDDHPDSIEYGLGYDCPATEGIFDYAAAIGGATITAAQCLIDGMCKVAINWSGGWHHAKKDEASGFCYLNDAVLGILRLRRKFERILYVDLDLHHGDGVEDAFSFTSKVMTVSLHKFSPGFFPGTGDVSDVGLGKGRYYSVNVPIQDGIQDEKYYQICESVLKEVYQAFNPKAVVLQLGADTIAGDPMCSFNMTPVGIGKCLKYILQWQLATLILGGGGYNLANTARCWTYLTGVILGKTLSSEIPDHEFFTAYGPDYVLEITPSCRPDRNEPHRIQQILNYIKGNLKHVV

[11] = test system: HCT-116; assay: Antitumor activity in human HCT116 cells xenografted in nude mouse assessed as tumor growth inhibition administered daily through oral route; format: functional, cell-based
Outline: (§2)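 Male nude mice, 8 weeks old, implanted s.c. in the right flank with 1 x 10^7 log-phase HCT116 cells in PBS. Four groups of 7 received vehicle, 50 or 100 mg/kg test compound, or 200 mg/kg reference p.o. daily to endpoint, dosed at 10 mL/kg scaled to body weight. Tumor volume was taken as (w² × l)/2, and mice were monitored for adverse effects.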

[12] = Antitumor activity against human HCT116 cells xenografted in nude mouse assessed as tumor growth inhibition at 50 mg/kg, po qd; format: functional; conditions: HCT-116, po, read-out: TGI; outline: as §2
[13] = Antitumor activity against human HCT116 cells xenografted in nude mouse assessed as tumor growth inhibition at 100 mg/kg, po qd; format: functional; conditions: HCT-116, po, read-out: TGI; outline: as §2
[14] = test system: Mus musculus; assay: Toxicity in nude mouse xenografted with human HCT116 cells assessed as change in body weight at 50 to 100 mg/kg, po qd; format: organism-based, HCT-116; conditions: in vivo
[15] = test system: Mus musculus; assay: Toxicity in nude mouse xenografted with human HCT116 cells assessed as change in body weight at 200 mg/kg, po qd; format: organism-based, HCT-116; conditions: in vivo

Sequence of Histone deacetylase 2 (Q92769 whole entry): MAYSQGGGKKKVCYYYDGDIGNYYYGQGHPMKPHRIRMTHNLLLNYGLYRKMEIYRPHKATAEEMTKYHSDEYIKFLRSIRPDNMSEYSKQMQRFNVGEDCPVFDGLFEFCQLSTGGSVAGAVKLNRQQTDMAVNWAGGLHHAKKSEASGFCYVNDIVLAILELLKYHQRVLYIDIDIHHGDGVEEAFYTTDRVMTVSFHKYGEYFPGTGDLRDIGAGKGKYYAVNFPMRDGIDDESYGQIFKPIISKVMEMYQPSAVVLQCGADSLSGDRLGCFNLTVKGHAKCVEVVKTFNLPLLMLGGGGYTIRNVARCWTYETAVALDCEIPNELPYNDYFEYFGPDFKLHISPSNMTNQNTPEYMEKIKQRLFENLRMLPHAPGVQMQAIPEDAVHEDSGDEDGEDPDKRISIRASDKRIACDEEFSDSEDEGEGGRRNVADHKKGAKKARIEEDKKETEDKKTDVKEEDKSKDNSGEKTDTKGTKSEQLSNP
Sequence of Histone deacetylase 1 (Q13547 whole entry): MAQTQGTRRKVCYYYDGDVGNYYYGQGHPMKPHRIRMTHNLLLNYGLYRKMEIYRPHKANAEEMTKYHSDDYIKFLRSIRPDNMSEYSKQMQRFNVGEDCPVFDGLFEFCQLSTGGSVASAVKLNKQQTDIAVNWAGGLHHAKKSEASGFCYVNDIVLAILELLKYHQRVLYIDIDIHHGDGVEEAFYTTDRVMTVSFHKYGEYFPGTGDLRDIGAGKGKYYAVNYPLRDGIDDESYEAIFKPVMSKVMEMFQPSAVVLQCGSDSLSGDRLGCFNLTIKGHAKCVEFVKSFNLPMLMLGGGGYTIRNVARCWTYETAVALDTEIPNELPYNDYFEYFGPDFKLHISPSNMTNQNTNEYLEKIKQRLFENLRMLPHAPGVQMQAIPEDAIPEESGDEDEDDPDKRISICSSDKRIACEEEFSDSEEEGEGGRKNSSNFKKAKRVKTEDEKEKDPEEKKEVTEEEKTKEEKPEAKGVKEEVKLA

SMILES | GI50 ([1]; Homo sapiens, HL-60, 48 h) [nM] | GI50 ([2]; Homo sapiens, HCT-116, 48 h) [nM] | GI50 ([3]; Homo sapiens, PC-3, 48 h) [nM] | GI50 ([4]; Homo sapiens, A549, 48 h) [nM] | further results
O=C(/C=C/c1cccc(C(=O)c2ccc3ccccc3n2)c1)NO | 1230 | 350 | 470 | 840 | 
O=C(/C=C/c1cccc(S(=O)(=O)Nc2ccccc2)c1)NO [BELINOSTAT] | 1090 | 130 | 390 | 780 | IC50 [5]: 50 nM; inhibition [6]: Active; inhibition [7]: Active
O=C(/C=C/c1cccc(S(=O)(=O)c2ccccn2)c1)NO | 1980 | 1480 | 2650 | 1710 | 
COc1ccc(S(=O)(=O)c2ccc3cccc(/C=C/C(=O)NO)c3n2)cc1 | 1170 | 310 | 790 | 1320 | 
O=C(/C=C/c1cccc(S(=O)(=O)c2ccc3cccc(Cl)c3n2)c1)NO | 2640 | 1310 | 1350 | 1420 | 
COc1ccc2nc(S(=O)(=O)c3cccc(/C=C/C(=O)NO)c3)ccc2c1 | 720 | 240 | 280 | 350 | 
O=C(/C=C/c1cccc(S(=O)(=O)c2ccc3cc(Cl)ccc3n2)c1)NO | 1330 | 920 | 760 | 1010 | 
O=C(/C=C/c1cccc(S(=O)(=O)c2ccc3ccccc3n2)c1)NO | 290 | 80 | 150 | 270 | IC50 [8]: 14 nM; IC50 [9]: 11.5 nM; IC50 [5]: 15 nM; IC50 [10]: 130 nM; TGI [11]: Dose-dependent effect; inhibition in vivo at 50 mg/kg [12]: 32.2%; inhibition in vivo at 100 mg/kg [13]: 58.8%; Activity [14]: Non-Toxic; inhibition [6]: Active; inhibition [7]: Active
COc1ccc(S(=O)(=O)c2ccc3ccc(/C=C/C(=O)NO)cc3n2)cc1 | 830 | 240 | 1010 | 1510 | 
COc1ccc(S(=O)(=O)c2ccc3cc(/C=C/C(=O)NO)ccc3n2)cc1 | 1140 | 1390 | 1350 | 4750 | 
O=C(/C=C/c1cccc(S(=O)(=O)c2ccc3cccc(F)c3n2)c1)NO | 720 | 440 | 320 | 640 | IC50 [8]: 5.74 nM; IC50 [9]: 15 nM; IC50 [5]: 5.89 nM; IC50 [10]: 200 nM; inhibition [6]: Active; inhibition [7]: Active
COc1ccc(S(=O)(=O)c2nc3ccccc3cc2/C=C/C(=O)NO)cc1 | > 10000 | > 10000 | > 10000 | > 10000 | 
COc1ccc(S(=O)(=O)c2ccc3c(/C=C/C(=O)NO)cccc3n2)cc1 | > 10000 | > 10000 | > 10000 | > 10000 | 
O=C(CCCCCCC(=O)Nc1ccccc1)NO [VORINOSTAT] |  |  |  |  | GI50 [1]: 1740 nM; GI50 [2]: 150 nM; GI50 [3]: 730 nM; GI50 [4]: 1020 nM; Activity [15]: Non-Toxic
O=C(/C=C/c1ccc(C(=O)c2ccc3ccccc3n2)cc1)NO | 1150 | 360 | 560 | 1130 | 
O=C(/C=C/c1ccc(S(=O)(=O)c2ccc3ccccc3n2)cc1)NO | 800 | 310 | 490 | 880 | 
